Assay outcomes: PubChem, Sanford-Burnham Center for Chemical Genomics
CXCR6 block – blocks human CXCR6 beta-arrestin recruitment | O00574 | AID 602244 | CHO-K1 PathHunter CXCR6 beta-arrestin, luminescence | actives 0.36% (n = 360,000) | inhibition, % at 20 µM; in the data active means inhibition above about 34%, passing the limit was not always enough;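 further: antagonist mode with CXCL16 agonist at 10 nM final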
Target sequence (O00574 whole entry, looked up): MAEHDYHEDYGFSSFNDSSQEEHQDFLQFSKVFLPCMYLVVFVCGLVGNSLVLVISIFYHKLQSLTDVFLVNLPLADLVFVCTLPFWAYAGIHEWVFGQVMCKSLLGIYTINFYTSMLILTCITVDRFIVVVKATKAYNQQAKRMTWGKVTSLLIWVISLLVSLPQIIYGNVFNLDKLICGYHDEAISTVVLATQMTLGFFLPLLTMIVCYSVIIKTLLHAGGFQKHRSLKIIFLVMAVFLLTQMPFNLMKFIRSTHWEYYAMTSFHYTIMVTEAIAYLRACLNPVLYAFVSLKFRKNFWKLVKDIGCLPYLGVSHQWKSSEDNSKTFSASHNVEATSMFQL
APJ agonist – APJ receptor agonism. CHO-K1 APJ PathHunter beta-arrestin, luminescence; 0% DMSO wells, 100% apelin. activation, % at 20 µM. actives 0.11% (n = 330,000);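 active means activation more than six SD over the plate average, tested at 20 µM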
Target sequence (P35414 whole entry, looked up): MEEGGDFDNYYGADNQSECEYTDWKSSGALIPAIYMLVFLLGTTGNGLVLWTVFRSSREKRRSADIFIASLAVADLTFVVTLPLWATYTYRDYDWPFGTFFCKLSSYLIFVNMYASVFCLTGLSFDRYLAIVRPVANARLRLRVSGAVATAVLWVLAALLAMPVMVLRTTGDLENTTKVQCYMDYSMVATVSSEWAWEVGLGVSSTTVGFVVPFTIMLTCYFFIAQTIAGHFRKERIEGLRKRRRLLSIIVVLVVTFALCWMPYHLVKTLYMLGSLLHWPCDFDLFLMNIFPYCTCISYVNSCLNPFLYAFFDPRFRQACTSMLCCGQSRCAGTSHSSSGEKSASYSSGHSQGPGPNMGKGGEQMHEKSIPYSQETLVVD
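Material: engineered CHO-K1 APJ arrestin reporter cells; amount: 1000 CHO-K1 reporter cells seeded per well; incubation: compound stimulation 90 min at 25 °C, detection 60 min; signal: luminescent beta-gal fragment complementation, chemiluminescent substrate; read-out basis: APJ agonist activity; controls: DMSO-only wells as negative, 10 nM Apelin-13 as positive control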
APJ antagonist – antagonists of human APJ apelin receptor | CHO-K1 APJ beta-arrestin complementation, luminescence | inhibition, % at 20 µM | actives 0.32% (n = 330,000);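 active means inhibition above about 40% at 20 µM, limit read from the data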;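 further: cells challenged with 10 nM apelin-13 agonist together with compound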
EBI2 block – EBI2 (human) antagonism; EBI2 beta-arrestin recruitment, luminescence, 7a,25-OHC stimulated; inhibition, % at 5 µM; actives 0.81% (n = 360,000); AID 651636; in the data active means inhibition above about 38%;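 further: enzyme fragment complementation signal reports receptor beta-arrestin coupling in cells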
CCR6 antagonist – CCR6 (human) receptor antagonism. P51684. inhibition, % at 20 µM. actives 0.49% (n = 340,000). AID 493098. CHO-K1 CCR6 PathHunter beta-arrestin, luminescence, CCL20-stimulated;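 active means compounds whose inhibition of the agonist-driven luminescence signal at 20 µM reaches about 50%, limit read from the data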;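 further: cells stimulated with CCL20 at 14 nM final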
Of the large screens only hits and unclear results are named; the others gave an inactive call. A selection: hits, their analogues and other compounds. The true share with any hit is near 1.5%.

COc1ccc(-c2sc(NC(=O)c3ccc(C)cc3)nc2-c2ccc([N+](=O)[O-])cc2)cc1	CCR6 antagonist 52
O=C(Nc1ccc(S(=O)(=O)N2CCCCC2)cc1)c1ccncc1	CCR6 antagonist 58
N#Cc1nccnc1S(=O)(=O)c1cccs1	APJ antagonist 56 (no result: CXCR6 block, EBI2 block)
O=C(c1cc2cc(Br)ccc2o1)N1CCOCC1	none
COc1cc(/C=C2/C(=O)NN(c3ccc(Cl)cc3)C2=O)cc(Br)c1O	none
CCC(CC)c1nnc(NC(=O)c2cc([N+](=O)[O-])ccc2N2CCCCC2)s1	CCR6 antagonist 71
O=C(O)c1cc(N=Nc2c(O)[nH]c3ccc([N+](=O)[O-])cc23)ccc1Cl	CXCR6 block 40
Cc1ccc(NS(=O)(=O)c2cc([N+](=O)[O-])ccc2NNC(=S)Nc2cccc(Cl)c2)c(C)c1	CXCR6 block 58, CCR6 antagonist 81 (no result: APJ agonist, APJ antagonist)
Cc1cc(NC(=O)CS(=O)(=O)c2cn(Cc3cccc(C(F)(F)F)c3)c3ccccc23)no1	none (no result: APJ agonist, APJ antagonist, CCR6 antagonist)
Cc1cccc2c1N(CCOc1ccc(C(C)(C)C)cc1)C(=O)C2=O	none
O=C(NC1CC(=O)N(c2ccccc2)C1)N1CCN(C(=O)c2ccco2)CC1 (configuration not stated)	none
O=Cc1ccc(O)c2ncccc12	CXCR6 block 47
Cn1cc([C@]2(O)C(=O)Nc3c(F)cccc32)c2ccccc21	none (no result: CXCR6 block, APJ agonist, APJ antagonist, CCR6 antagonist)
C/C(=N\Nc1cc(-c2ccccc2)nc(-c2ccccc2)n1)c1ccc(O)c(C)c1	EBI2 block 51
Cc1cc(C)cc(NC(=O)C(=O)NCC2CCCO2)c1 (configuration not stated)	none
Brc1cc2c(cc1C1OCCCO1)OCO2	none (no result: APJ agonist, APJ antagonist)
COc1cc(NC(=O)C2(C)CCN2C(C)C)cc(OC)c1OC (configuration not stated)	none (no result: APJ agonist, APJ antagonist, CCR6 antagonist)
Cc1ccc(-c2nn3c(-c4ccco4)nnc3c3ccccc23)cc1S(=O)(=O)NCC1CCCO1 (configuration not stated)	CCR6 antagonist 51
O=C(CSCc1ccc(Cl)cc1)Nc1ccc(-c2nnc(-c3ccccc3)o2)cc1	APJ antagonist 45
Cc1ccc(C(=O)COC(=O)c2cnccn2)cc1C	none (no result: CXCR6 block, EBI2 block, CCR6 antagonist)
O=c1[nH]c(CN2CCCCC2)nc2ccccc12	none
Cc1nn(Cc2c(F)c(F)c(F)c(F)c2F)c(C)c1NC(=O)c1ccc(COc2cc(Cl)ccc2Cl)cc1	EBI2 block 51.0
C=CCN(CC=C)S(=O)(=O)c1ccc(NC(=S)NC(=O)/C=C/c2cccc3ccccc23)cc1	CCR6 antagonist 52
CCN(C(=O)COC(=O)c1cccnc1SC)C1CCCCC1	none
COc1ccccc1CNC(=O)COC(=O)c1cc(-c2ccco2)nc2ccccc12	CCR6 antagonist 50
COc1ccc(C[C@H]2c3cc(O)c(OC)cc3CC[N+]2(C)[O-])cc1O (some centres not stated)	CCR6 antagonist 59.0
CN(C)c1ccc(C=c2c3ccccc3n3c2cc(-c2ccccc2)[n+]3C)cc1	CXCR6 block 52, CCR6 antagonist 62 (no result: APJ agonist, APJ antagonist)
CCCCNC(=O)c1nc(-c2cc3ccccc3[nH]2)oc1-c1ccccc1	none (no result: CXCR6 block, APJ agonist, APJ antagonist, CCR6 antagonist)
O=C(Nc1cccc(C(F)(F)F)c1)Oc1ccc(Cl)c2cccnc12	CXCR6 block 60, CCR6 antagonist 77 (no result: APJ agonist, APJ antagonist)
CCCS(=O)(=O)NC(=O)C1(C)CCCN(C(=O)c2cncc(Br)c2)C1 (configuration not stated)	none (no result: APJ agonist, APJ antagonist, CCR6 antagonist)
Cn1cc(C2=C(c3ccc(Cl)cc3Cl)C(=O)NC2=O)c2ccccc21	EBI2 block 49
CCOc1ccc(NC(=O)CN2CCN(CC(=O)Nc3ccc(Cl)c(C(F)(F)F)c3)CC2)cc1	EBI2 block 43.1
S=C(NCc1ccccn1)NN=Cc1ccccn1	CCR6 antagonist 61 (no result: APJ agonist, APJ antagonist)
Cc1cc(NS(=O)(=O)c2ccc(NC(=S)NC(=O)c3ccc(Cl)cc3Cl)cc2)no1	CCR6 antagonist 51.7
Cc1cc(NC(=O)CSc2nc3sc4c(c3c(=O)n2C)CCCC4)no1	none
CCOC(=O)[C@]12CCCC=C1N(CCc1ccc(OC)c(OC)c1)C(=O)[C@H](CC(=O)NCCc1ccccc1OC)C2	none (no result: CXCR6 block, APJ agonist, APJ antagonist, CCR6 antagonist)
O=S(=O)(c1ccccc1F)N1CCc2ccccc2C1	none
CCn1c(SC(=O)NC2CCCCC2)nnc1-c1cccs1	CCR6 antagonist 51
Cc1cc(OCC(=O)N2CCCC2)ccc1Cl	none
COc1ccc(C(=O)/C(C#N)=N/Nc2ccc([N+](=O)[O-])cc2)cc1	CXCR6 block 67, APJ antagonist 73, CCR6 antagonist 76
Brc1cccc(-c2nnc3sc(CN4CCCCC4)cn23)c1	none
O=C(c1ccc(Cl)cc1)C1CCN(C(=O)c2ccccc2)CC1	none
Cn1cc(/C=C2\SC(=O)NC2=S)c2ccccc21	CCR6 antagonist 53
c1ccc(COc2ccc(-c3cc4nc(NCCCn5ccnc5)ccn4n3)cc2)cc1	none (no result: APJ agonist, APJ antagonist, CCR6 antagonist)
COc1ccc(CCNC2=CC(=O)CCC2)cc1OC	none (no result: APJ agonist, APJ antagonist, CCR6 antagonist)
CC1(C(=O)Nc2ccc3c(c2)OCCO3)CSCC(=O)N1C1CC1 (configuration not stated)	none (no result: CXCR6 block, APJ agonist, APJ antagonist, CCR6 antagonist)
C[C@@H](C(=O)Nc1ccc2ccccc2c1)[C@@H]1C[C@@]1(C)[C@@H](NC(=O)c1ccccc1)c1ccccc1	EBI2 block 54
Cc1ccc(-n2sc3ccccc3c2=O)cc1S(=O)(=O)N1CCCCC1	CCR6 antagonist 55
CCN(c1ccc(NC(=O)COC(=O)c2ccc([N+](=O)[O-])o2)cc1)C(C)C	none
COc1ccc(NC(=O)c2cc(S(=O)(=O)N3CCc4ccccc43)cn2C)c(OC)c1	EBI2 block 66
O=C(c1[nH]nc2c1CCc1ccccc1-2)N1CCN(Cc2ccc3c(c2)OCO3)CC1	EBI2 block 83
Oc1c(Cl)cc(Cl)cc1/C=N/Nc1ncc(Br)cn1	CXCR6 block 62, EBI2 block 76, CCR6 antagonist 74
O=Nc1c(-c2c(O)[nH]c3cc(Br)ccc23)[nH]c2ccccc12	CXCR6 block 61, CCR6 antagonist 75
COc1ccccc1N1C(=O)CC(Sc2n[nH]c(-c3cccc(C)c3)n2)C1=O (configuration not stated)	CCR6 antagonist 75
O=[N+]([O-])c1ccc(N/N=C/c2cccc(O)c2O)c(S(=O)(=O)N2CCOCC2)c1	CXCR6 block 55, APJ antagonist 58, EBI2 block 41, CCR6 antagonist 72
CCNC(=O)C1(C)CCN(C(=O)c2cc(OC)c(OC)c(OC)c2)C1 (configuration not stated)	none (no result: APJ agonist, APJ antagonist, CCR6 antagonist)
